Results published in ChEMBL document CHEMBL3351375, “Propyphenazone-based analogues as prodrugs and selective cyclooxygenase-2 inhibitors” (ACS Med Chem Lett, 2014).
The source made the active and inactive calls. The calls are words filed in the database; no cut-off is given here.

Columns and labels:
[1] = target: T1, Prostaglandin G/H synthase 1 (Ovis aries, UniProt P05979); experiment: Inhibition of purified ovine COX1 pre-treated for 1 hr before 10-acetyl-3,7-dihydroxyphenoxazin substrate addition in absence of porcine liver esterase by fluorescence assay
T1 sequence (P05979 whole entry): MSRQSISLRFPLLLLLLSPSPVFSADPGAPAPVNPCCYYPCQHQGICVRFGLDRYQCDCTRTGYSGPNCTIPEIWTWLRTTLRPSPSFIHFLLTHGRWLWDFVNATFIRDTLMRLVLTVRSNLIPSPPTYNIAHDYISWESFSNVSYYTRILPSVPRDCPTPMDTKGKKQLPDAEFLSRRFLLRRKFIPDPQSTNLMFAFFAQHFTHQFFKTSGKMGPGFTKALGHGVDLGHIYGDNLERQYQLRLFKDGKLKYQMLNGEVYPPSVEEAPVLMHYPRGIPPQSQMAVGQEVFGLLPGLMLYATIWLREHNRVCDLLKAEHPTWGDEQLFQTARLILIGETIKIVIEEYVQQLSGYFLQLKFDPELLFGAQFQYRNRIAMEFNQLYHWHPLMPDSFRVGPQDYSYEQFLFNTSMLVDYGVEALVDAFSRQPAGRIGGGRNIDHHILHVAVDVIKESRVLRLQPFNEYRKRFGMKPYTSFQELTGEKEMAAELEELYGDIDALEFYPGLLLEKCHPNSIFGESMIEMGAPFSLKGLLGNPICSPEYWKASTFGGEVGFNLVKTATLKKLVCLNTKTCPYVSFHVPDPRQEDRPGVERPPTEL
How it was run: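 COX1 (ovine) and COX2 (human recombinant) were inhibited, with compound tested both without and with porcine liver esterase added. IC50 (μM) and % inhibition at saturation were reported.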

[2] = target: T2, Prostaglandin G/H synthase 1 (Ovis aries) (UniProt P05979); experiment: Inhibition of purified ovine COX1 at saturation drug level pre-treated for 1 hr before 10-acetyl-3,7-dihydroxyphenoxazin substrate addition in absence of porcine liver esterase by fluorescence assay
T2 sequence (whole entry): T1 sequence (P05979 whole entry)
How it was run: (§1)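 COX1 (ovine) and COX2 (human recombinant) were inhibited, with compound tested both without and with porcine liver esterase added. IC50 (μM) and % inhibition at saturation were reported. COX1 was also tested at a single 160 μM concentration.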

[3] = target: T1, Prostaglandin G/H synthase 1; experiment: Inhibition of purified ovine COX1 pre-treated for 1 hr before 10-acetyl-3,7-dihydroxyphenoxazin substrate addition in presence of porcine liver esterase by fluorescence assay; how it was run: as §1
[4] = target: T2, Prostaglandin G/H synthase 1 (Ovis aries); experiment: Inhibition of purified ovine COX1 at saturation drug level pre-treated for 1 hr before 10-acetyl-3,7-dihydroxyphenoxazin substrate addition in presence of porcine liver esterase by fluorescence assay; how it was run: as §1
[5] = target: T3, Prostaglandin G/H synthase 2 (Homo sapiens, UniProt P35354); experiment: Inhibition of human recombinant COX2 pre-treated for 1 hr before 10-acetyl-3,7-dihydroxyphenoxazin substrate addition in presence of porcine liver esterase by fluorescence assay; how it was run: as §1
T3 sequence (P35354 whole entry): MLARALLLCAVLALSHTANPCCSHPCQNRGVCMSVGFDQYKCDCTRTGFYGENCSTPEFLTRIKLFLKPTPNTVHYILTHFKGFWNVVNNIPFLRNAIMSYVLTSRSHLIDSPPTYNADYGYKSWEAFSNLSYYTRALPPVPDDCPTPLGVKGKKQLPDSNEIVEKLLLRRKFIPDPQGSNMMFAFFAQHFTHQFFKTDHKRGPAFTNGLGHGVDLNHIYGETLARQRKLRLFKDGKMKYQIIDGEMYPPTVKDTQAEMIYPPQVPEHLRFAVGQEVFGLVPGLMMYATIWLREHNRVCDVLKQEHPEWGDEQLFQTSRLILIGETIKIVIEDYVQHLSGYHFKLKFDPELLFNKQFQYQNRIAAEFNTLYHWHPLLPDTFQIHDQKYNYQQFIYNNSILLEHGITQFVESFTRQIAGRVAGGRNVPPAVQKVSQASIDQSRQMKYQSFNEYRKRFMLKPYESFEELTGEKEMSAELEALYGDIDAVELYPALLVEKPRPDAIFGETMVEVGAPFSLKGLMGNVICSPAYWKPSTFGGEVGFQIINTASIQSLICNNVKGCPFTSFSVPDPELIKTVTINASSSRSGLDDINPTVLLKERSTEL

Liver carboxylesterase [6] = target: T4, Liver carboxylesterase (Sus scrofa, UniProt Q29550); experiment: Prodrug conversion assessed as half life for porcine liver esterase-mediated prodrug conversion measured every 4 minutes for 100 mins by UV-visible absorption spectroscopy; assay type: ADME; settings: pig, isolated protein
T4 sequence (Q29550 whole entry): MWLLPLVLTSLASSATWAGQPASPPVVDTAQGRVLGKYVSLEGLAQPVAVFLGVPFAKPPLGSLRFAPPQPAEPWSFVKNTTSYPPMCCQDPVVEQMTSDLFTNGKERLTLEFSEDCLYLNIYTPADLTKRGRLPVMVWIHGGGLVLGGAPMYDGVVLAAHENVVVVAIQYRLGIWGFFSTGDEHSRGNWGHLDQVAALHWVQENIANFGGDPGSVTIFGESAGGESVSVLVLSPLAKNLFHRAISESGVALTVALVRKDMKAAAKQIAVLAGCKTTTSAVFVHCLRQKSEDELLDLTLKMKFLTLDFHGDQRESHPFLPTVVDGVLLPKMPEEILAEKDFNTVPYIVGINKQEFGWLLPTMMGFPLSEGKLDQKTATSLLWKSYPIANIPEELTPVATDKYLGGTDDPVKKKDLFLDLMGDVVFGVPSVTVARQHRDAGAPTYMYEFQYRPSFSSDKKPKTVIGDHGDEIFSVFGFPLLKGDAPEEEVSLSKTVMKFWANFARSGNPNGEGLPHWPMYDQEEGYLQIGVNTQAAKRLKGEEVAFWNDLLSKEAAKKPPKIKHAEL
How it was run: (§2)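 Compound was incubated with porcine liver esterase at pH 7.5. UV–vis absorption spectra were recorded every 4 min for 100 min after esterase addition. Pseudo-first-order rate constants (s−1) were derived, and half-lives were calculated from them.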

Mus musculus [7] = experiment: Anti-inflammatory activity in Swiss mouse model of carrageenan-induced paw edema assessed as reduction in paw swelling at 50 mg/kg, sc dosed 30 mins before carrageenan challenge measured at 1 to 4 hrs post carrageenan challenge by mercury plethysmometry; assay type: functional, organism-based; parameters: dose 50 mg/kg
How it was run: (§3)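 In a mouse carrageenan paw edema model, compounds were given subcutaneously as pretreatment before the carrageenan injection. Swelling of the injected paw was measured with a mercury plethysmometer at 1, 2, 3 and 4 h. Activity was expressed as reduction in swelling relative to control.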

Mus musculus [8] = experiment: Analgesic activity in mouse assessed as protection against acetic acid-induced abdominal constriction dosed 1 hr before acetic acid challenge measured for 20 mins post acetic acid challenge
Liver carboxylesterase [9] = target: T4, Liver carboxylesterase; experiment: Prodrug conversion assessed as pseudo-first-order rate constant for porcine liver esterase-mediated prodrug conversion measured every 4 minutes for 100 mins by UV-visible absorption spectroscopy; assay type: ADME; settings: pig, isolated protein; how it was run: as §2
Mus musculus [10] = experiment: Anti-inflammatory activity in Swiss mouse model of carrageenan-induced paw edema assessed as reduction in paw swelling at 50 mg/kg, sc dosed 30 mins before carrageenan challenge measured at 2 to 4 hrs post carrageenan challenge by mercury plethysmometry; assay type: functional, organism-based; parameters: dose 50 mg/kg; how it was run: as §3
Mus musculus [11] = experiment: Analgesic activity in mouse assessed as protection against acetic acid-induced abdominal constriction dosed with equimolar mixture of propyphenazone 1 hr before acetic acid challenge measured for 20 mins post acetic acid challenge
Mus musculus [12] = experiment: Anti-inflammatory activity in Swiss mouse model of carrageenan-induced paw edema assessed as reduction in paw swelling at 50 mg/kg, sc dosed 30 mins before carrageenan challenge measured at 120 mins post carrageenan challenge by mercury plethysmometry; assay type: functional, organism-based; parameters: dose 50 mg/kg; how it was run: as §3

| SMILES | IC50 ([1]; read-out: IC50) | inhibition ([2]; concentration not given here) | IC50 ([3]; read-out: IC50) | inhibition ([4]; concentration not given here) | t1/2 (Liver carboxylesterase [6]) | Anti-inflammatory activity (Mus musculus [7]) | Activity (Mus musculus [8]) | IC50 ([5]; read-out: IC50) | K (Liver carboxylesterase [9]) | inhibition (Mus musculus [10]) | also measured |
| --- | --- | --- | --- | --- | --- | --- | --- | --- | --- | --- | --- |
| CC(C)c1c(CN(C)CCc2ccccn2)n(C)n(-c2ccccc2)c1=O | 24 µM | 43% | 24 µM | 43% | Stable | inactive | 45% | – | – | – | IC50 [5]: Not Active |
| CC(C)Cc1ccc(C(C)C(=O)O)cc1 (stereo unspecified) | – | – | – | – | – | Active | – | – | – | – | – |
| O=C(O)Cc1ccccc1Nc1c(Cl)cccc1Cl [DICLOFENAC] | – | 100% | – | – | – | Active | 63% | – | – | – | – |
| CC(C)Cc1ccc(C(C)C(=O)OCc2c(C(C)C)c(=O)n(-c3ccccc3)n2C)cc1 (stereo unspecified) | – | – | 4.7 µM | 100% | 28.8 min | – | 95% | 1.3 µM | 0.0004 s⁻¹ | Active | IC50 [1]: Not Active; inhibition [2]: inactive |
| Cc1c(N)c(=O)n(-c2ccccc2)n1C [AMPYRONE] | 26 µM | 100% | – | – | – | – | 45% | – | – | – | Activity (Mus musculus [11]): 35% |
| Cc1c(C(C)C)c(=O)n(-c2ccccc2)n1C [PROPYPHENAZONE] | – | – | – | – | – | inactive | 45% | – | – | – | – |
| CC(C(=O)O)c1cccc(C(=O)c2ccccc2)c1 (stereo unspecified) [KETOPROFEN] | 0.8 µM | 100% | – | – | – | Active | 66% | – | – | – | – |
| CC(C)c1c(COC(=O)Cc2ccccc2Nc2c(Cl)cccc2Cl)n(C)n(-c2ccccc2)c1=O | 7.1 µM | 29% | 0.25 µM | 100% | 11.5 min | – | 87% | 9.9 µM | 0.001 s⁻¹ | Active | – |
| Cc1c(NCc2c(C(C)C)c(=O)n(-c3ccccc3)n2C)c(=O)n(-c2ccccc2)n1C [BISFENAZONE] | – | – | – | – | Stable | – | 100% | – | – | – | IC50 [1]: Not Active; inhibition [2]: inactive; IC50 [3]: Not Active; inhibition [4]: inactive; inhibition (Mus musculus [12]): Active |
| CC(C)c1c(COC(=O)C(C)c2cccc(C(=O)c3ccccc3)c2)n(C)n(-c2ccccc2)c1=O (stereo unspecified) | 0.2 µM | 43% | 0.48 µM | 100% | 38.5 min | – | 73% | 2.2 µM | 0.0003 s⁻¹ | Active | – |
